The sample as a whole holds a higher share of hits than the screen did.
CHOP inh: inhibitors of CHOP induction in ER stress response | CHO-K1 CHOP-promoter luciferase, tunicamycin-induced, 15-18 h | inhibition, % at 10 µM | 220,000 compounds, 3.8% hits | AID 2732;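 active means compounds that reduced the stress-induced luciferase reporter signal by more than about 70% of percent inhibition, limit read from the data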;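 further: 0% = tunicamycin plus vehicle and 100% = wells without tunicamycin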
VLA-4 inh: inhibition in a human VLA-4 binding assay; inhibition, % (about 7 µM as worked out from the volumes in the protocol); 330,000 compounds, 0.2% hits; P13612; VLA-4 expressing cells, ligand binding flow cytometry; in the data active means inhibition above about 50%
Target sequence (P13612 whole entry, looked up): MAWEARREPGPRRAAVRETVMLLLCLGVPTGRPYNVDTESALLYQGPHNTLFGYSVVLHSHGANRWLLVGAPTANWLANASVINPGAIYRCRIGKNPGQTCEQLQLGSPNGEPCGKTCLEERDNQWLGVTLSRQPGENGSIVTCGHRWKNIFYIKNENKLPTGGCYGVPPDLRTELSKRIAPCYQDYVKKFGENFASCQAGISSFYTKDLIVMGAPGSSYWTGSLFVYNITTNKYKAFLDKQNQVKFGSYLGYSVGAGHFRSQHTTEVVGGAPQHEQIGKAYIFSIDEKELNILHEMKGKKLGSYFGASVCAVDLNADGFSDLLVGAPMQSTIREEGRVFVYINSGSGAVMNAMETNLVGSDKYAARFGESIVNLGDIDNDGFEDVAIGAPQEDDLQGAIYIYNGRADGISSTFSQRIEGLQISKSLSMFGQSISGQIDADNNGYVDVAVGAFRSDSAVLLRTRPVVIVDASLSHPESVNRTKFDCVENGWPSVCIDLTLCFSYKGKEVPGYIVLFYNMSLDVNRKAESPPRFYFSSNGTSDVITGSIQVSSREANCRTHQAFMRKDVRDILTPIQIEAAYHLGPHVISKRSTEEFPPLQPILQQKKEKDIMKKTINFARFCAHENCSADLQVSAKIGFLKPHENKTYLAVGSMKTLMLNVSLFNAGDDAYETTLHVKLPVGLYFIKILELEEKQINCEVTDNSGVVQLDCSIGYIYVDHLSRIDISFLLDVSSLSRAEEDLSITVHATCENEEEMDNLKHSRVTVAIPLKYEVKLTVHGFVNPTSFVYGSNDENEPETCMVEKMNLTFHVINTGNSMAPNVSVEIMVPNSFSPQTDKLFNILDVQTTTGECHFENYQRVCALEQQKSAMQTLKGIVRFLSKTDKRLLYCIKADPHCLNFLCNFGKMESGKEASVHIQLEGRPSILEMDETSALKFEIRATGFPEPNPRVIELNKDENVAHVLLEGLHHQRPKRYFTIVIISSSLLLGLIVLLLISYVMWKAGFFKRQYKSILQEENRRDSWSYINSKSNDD
B2AR ag: agonists of human beta-2 adrenergic receptor inducing internalization; P07550; AID 504454; 340,000 compounds, 0.43% hits; Am2.2-beta2AR cells, FAP receptor internalization, flow cytometry; response, % (test concentration not listed);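 active means response above a set limit, near 3 SD of response in nonfluorescent compounds, cut at about 42% in these data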
XBP1 UPR activ: adaptive UPR (XBP1) activation; CHO-XBP1 luciferase reporter, IRE1-XBP1 UPR activation, luminescence; percent of tunicamycin response, DMSO as zero; activation, % at 20 µM; 330,000 compounds, 0.33% hits;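 active means versus positive control, 20 µM dose yields 30% or more activation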;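 further: 100% = tunicamycin at 10 µg/mL and 0% = DMSO only wells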
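assay system = CHO-XBP1 luciferase reporter cells | amount = 1000 cells/well | buffer or medium = F12 plus 10% FBS | compound dosing = single point, 20 µM final compound, 1% DMSO | incubation = 16-18 h cell attachment at 37 °C, then 6 h compound exposure | detection = Steady-Glo luminescence read | controls = tunicamycin 10 µg/mL and vehicle-only wells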
CHOP UPR activ: apoptotic UPR (CHOP) activation; CHO-CHOP luciferase reporter, luminescence; percent of tunicamycin response over DMSO baseline; activation, % at 10 µM; 330,000 compounds, 0.34% hits; AID 449763;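 active means at 10 µM dose, activation of 40% or more, normalized to positive control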;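 further: 100% = tunicamycin at 10 µg/mL and 0% = DMSO alone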
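measured by = luciferase luminescence | assay system = CHO-CHOP cells, stable luciferase reporter of PERK-eIF2a-CHOP signalling | amount = 500 reporter cells seeded per well | timing = 6 h compound exposure at 37 °C after overnight seeding | controls = positive tunicamycin 10 µg/mL, negative DMSO alone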
CHOP UPR conf: apoptotic UPR (CHOP) activation, confirmed; CHO-CHOP cells, CHOP-luciferase reporter luminescence; percent of tunicamycin response, DMSO as zero; activation, % at 10 µM; 1,000 compounds, 64% hits; shares compounds with CHOP UPR activ; AID 463112; in the data active means activation above about 33%;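 further: 0% = DMSO wells and 100% = tunicamycin 10 µg/mL wells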
UPR XBP1 confirm: adaptive UPR (XBP1) activation, confirmed | shares compounds with XBP1 UPR activ | CHO-XBP1 IRE1-XBP1 luciferase reporter, luminescence | activation, % at 20 µM | 1,000 compounds, 63% hits;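 active means reporter signal at least 30% of the positive control's activation in two or more of four replicate wells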;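 further: plate controls were DMSO negative control for no effect and tunicamycin 10 µg/mL positive control for full effect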
* marks the source's active call; other numbers are inactive results; i = inactive; . = no result given.

SMILES	CHOP inh	VLA-4 inh	B2AR ag	XBP1 UPR activ	CHOP UPR activ	CHOP UPR conf	UPR XBP1 confirm
CC1CCCC(C)N1C(=O)COC(=O)c1ccc(S(=O)(=O)N(C)c2ccccc2)cc1 (stereo not drawn)	.	-4	-2	1	-1	.	.
Cc1cc(C(=O)CSc2ccccc2)cc(C)c1O	.	11	7	5	6	.	.
Cc1ccc2c(c1)C(c1ccc([N+](=O)[O-])cc1)=NNC(c1ccc(Br)cc1)=N2	94*	-18	-11	84*	75*	25	74*
C[C@H](NC(=O)OC(C)(C)C)C(=O)N/N=C/C1=Cc2ccccc2OC1	13	10	9	-2	-1	.	.
O=C(NCCCl)Nc1cccc(Br)c1	0	17	2	1	-1	.	.
Cc1cnc(NC(=O)c2cc(S(=O)(=O)N(C)C)ccc2N2CCCC2)s1	.	0	.	98*	96*	105*	87*
Cc1ccc(S(=O)(=O)c2c[nH]c3cc4c(cc3c2=O)OCO4)cc1	25	-1	.	0	1	.	.
COc1ccc(-c2cc(=O)oc3c(C)c(OC(=O)c4cccs4)ccc23)cc1	80*	-7	35	80*	66*	89*	114*
O=C1c2ccccc2C(=O)N1/N=C/c1ccc(O)c(O)c1	70*	6	7	72*	54*	18	37*
CCC(=O)c1ccc(OCC(=O)OCC(=O)N2CCCc3ccccc32)cc1	.	3	0	-3	0	.	.
Cc1sc(NC(=O)c2cc(-c3ccc(Cl)cc3)nc3ccccc23)c(C(N)=O)c1C	-25	-12	6	199*	107*	85*	183*
Cc1cc2cc(C#N)c(N3CCN(S(C)(=O)=O)CC3)nc2cc1C	0	-6	-2	1	1	.	.
O=C(Nc1nnc(-c2cccs2)o1)c1cccc(F)c1	.	34	3	2	2	.	.
Cc1cccnc1Nc1nc(-c2ccc(O)c(O)c2)cs1	-8	11	7	30*	155*	114*	43*
CC(C)CNC(=O)C(=O)NCC1CCCN1S(=O)(=O)c1cccs1 (stereo not drawn)	.	2	-5	-2	2	.	.
CCc1ccccc1NC(=O)C(CC)Sc1nc2cc3c(cc2c(=O)n1Cc1ccco1)OCO3 (stereo not drawn)	28	8	3	95*	5	.	193*
Brc1ccc(-c2ccc(/C=N/Nc3nncc(-c4ccccc4)n3)o2)cc1	50	-5	21	91*	59*	62*	128*
OCCCn1c(C2CCCN2c2nc(-c3ccc(Cl)cc3)cs2)nc2cc(Cl)c(N3CCCCC3)cc21 (stereo not drawn)	.	5	1	122*	88*	24	198*
O=C(c1ccc(F)cc1)C(CN1CCOCC1)c1ccccc1 (stereo not drawn)	.	-3	12	-10	29	.	.
COc1ccccc1C(=O)NC(=S)NNC(=O)c1sc2ccccc2c1Cl	89*	-8	4	38*	48*	51*	53*
O=C(/C=C/c1ccc(S(=O)(=O)N2CCOCC2)cc1)OCC(=O)c1ccc([N+](=O)[O-])cc1	5	5	7	-2	2	.	.
O=C(CN1CCN(c2cccc(Cl)c2)CC1)c1ccc(O)cc1O	.	12	12	-5	1	.	.
Cc1ccc(-c2nn(-c3ccccc3)cc2/C=C/C(=O)Nc2nccs2)cc1	93*	20	0	50*	45*	13	26
C/C(=N\Nc1ncnc2sc(C)c(C)c12)c1ccccn1	.	i	.	97*	97*	88*	122*
CCOC(=O)C1=CNS(=O)(=O)NC1c1ccc(Br)cc1F (stereo not drawn)	.	.	2	0	2	.	.
SMILES	CHOP inh	VLA-4 inh	B2AR ag	XBP1 UPR activ	CHOP UPR activ	CHOP UPR conf	UPR XBP1 confirm
CC1(C)C=Cc2c(c3c(c4c(=O)c(-c5ccc(O)cc5)coc24)OC(C)(C)CC3)O1	92*	6	10	54*	87*	44*	64*
COc1cc(SC#N)ccc1N=Cc1c(C)[nH]n(-c2ccc(C)c(C)c2)c1=O	107*	6	10	54*	68*	39*	73*
O=C(NCc1ccccc1Br)c1cccc2c1C(=O)c1ccc(-c3ccc(OC(F)(F)F)cc3)cc1S2(=O)=O	.	20	-1	115*	98*	88*	86*
O=C(COc1ccc(/C=N/NC(=O)c2cc3ccccc3o2)cc1Br)Nc1ccccc1	-21	27	-18	107*	275*	58*	45*
c1cc2c(cc1Nc1nc(-c3ccc4c(c3)OCO4)cs1)OCCO2	18	-3	-4	2	4	.	.
Nc1cccc(-c2nc3cc(S(=O)(=O)c4ccc5oc(-c6cccc(N)c6)nc5c4)ccc3o2)c1	11	-7	18	50*	57*	78*	92*
CC(C)c1ccc(Nc2nc(Cl)nc(NCCO)n2)cc1	.	10	-4	-1	1	.	.
Cc1c2ccccc2cc[n+]1CCCS(=O)(=O)[O-]	-2	12	1	-2	0	.	.
Cc1ccc(C(=O)c2sc3nsc(C)c3c2N)cc1	18	18	-4	4	5	.	.
FC(F)(F)c1nnc2c(Sc3ccccc3)nc3ccc(Cl)cc3n12	-104	11	36	115*	233*	152*	124*
Oc1cc(-c2cccnc2)cc2cccnc12	.	9	-4	46*	96*	74*	34*
COc1ccc(-c2coc3cc4oc(=O)cc(-c5ccccc5)c4cc23)cc1F	-15	11	5	41*	1	.	125*
O=C(c1cccc(NS(=O)(=O)c2ccccc2)c1)N1CCCCC1	.	-11	0	0	-1	.	.
CC12CCC(=O)N1C(C(=O)NCc1ccccc1Cl)CS2 (stereo not drawn)	.	13	-8	-1	0	.	.
COc1cc(C(=O)NCC2CCCO2)cc(Br)c1OCc1ccccc1 (stereo not drawn)	.	17	4	-3	-1	.	.
O=[N+]([O-])c1cc(S(=O)(=O)N2CCCC2)ccc1O	-59	5	-3	-2	2	.	.
Cc1c(C(c2ccc(F)cc2)c2c(C)n(C)n(-c3ccccc3)c2=O)c(=O)n(-c2ccccc2)n1C	.	-4	-9	-2	4	.	.
N#Cc1ccc(Cl)cc1NC(=O)CNCc1cccs1	.	4	-1	-4	1	.	.

Assay outcomes deposited in PubChem by several laboratories.
